Source: PubChem BioAssay
Compounds with a hit are over-represented: about 2.4% of the library has one in this group of screens.
CSN deneddyl inh: inhibitors of CSN-mediated cullin deneddylation, primary screen, biochemical, fluorescence polarization, uHTS; COP9 signalosome complex subunit 5 (Homo sapiens), Q92905; Purified CSN, SCF-Nedd8-OG deneddylation; inhibition, % at 12.5 µM; 360,000 tested, 0.38% active; AID 651999, 2013;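 active = pattern-corrected inhibition above about 35%, with an unprinted fluorescence ratio check between 0.5 and 1.5, limit read from the data, passing the limit was not always enough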
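Material: human Csn5 produced in HEK293T cells; Input: enzyme 0.24 nM; Reagent: SCFSkp2-Nedd8OG substrate at 10 nM final; Dosing: 12.5 µM compound; Incubation: 90 min reaction at room temperature; Detection: fluorescence polarization of the substrate; Evaluation: % inhibition of substrate cleavage by Csn5; Control set: substrate-only high control, full reaction low control.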
Rpn11 block: Rpn11 (PSMD14) deubiquitinase inhibitors, primary screen, biochemical, fluorescence polarization, uHTS. AID 588493, 2011. human 26S proteasome, Ub4-pepOG fluorescence polarization; 20S core pre-blocked with epoxomicin. inhibition, % at 20 µM. 360,000 tested, 0.59% active. 26S proteasome non-ATPase regulatory subunit 14 (Homo sapiens), O00487;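 active = inhibition at 20 µM, scaled to each plate's controls, above about 33%, limit read from the data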
TPT1 inhibitor: Candida albicans TPT1 enzyme inhibitors, primary screen, biochemical, fluorescence polarization; inhibition, % at 5 µM; recombinant caTPT1, FP RNA substrate dephosphorylation; 300,000 tested, 0.81% active; tRNA 2'-phosphotransferase TPT1 (Candida albicans SC5314); AID 1962, 2009;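 active = inhibition above the mean of all tested compounds plus 3 SD, set per screening campaign, cut at about 24% in these data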
Neddyl block: inhibitors of cullin neddylation, primary screen, biochemical, TR-FRET, uHTS, NAE and Ubc12 | inhibition, % at 25 µM | AID 651699, 2012 | 360,000 tested, 0.58% active; in the data active = inhibition above about 36%
Rin1 Abl inh: inhibitors of Rin1-Abl protein binding, primary screen, biochemical, TR-FRET | Tyrosine-protein kinase ABL1 (Homo sapiens) + Ras and Rab interactor 1 (Homo sapiens), … | inhibition, % at 7.35 µM | 360,000 tested, 0.4% active | AID 588664, 2011; in the data active = inhibition above about 5%, passing the limit was not always enough
HNF4A DNA FP: change in binding of human HNF4A to DNA, primary screen, biochemical, fluorescence polarization, FITC-DNA. Hepatocyte nuclear factor 4-alpha (Homo sapiens), P41235. 1 h. activity change, % at 10 µM. 360,000 tested, 0.3% active. AID 1224865, 2016; in the data active = activity change above about 30%, passing the limit was not always enough
Rpn11 confirm: Rpn11 (PSMD14) deubiquitinase inhibitors, confirmation, biochemical, fluorescence polarization, single concentration; shares compounds with Rpn11 block; purified human 26S proteasome, Ub4-pepOG fluorescence polarization; proteasome pretreated with epoxomicin; AID 602318, 2012; 1,900 tested, 29% active; inhibition, % at 20 µM
MMP-2 inh: MMP-2 enzyme inhibition, confirmation, counter-screen for RPN11 inhibitor project, biochemical, fluorescence, single concentration | shares compounds with Rpn11 block | recombinant MMP-2, FRET peptide cleavage fluorescence | inhibition, % at 20 µM | 1,900 tested, 4% active;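 note: human MMP-2 activated beforehand with APMA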
Thrombin inh: bovine thrombin protease inhibition, confirmation, counter-screen for Rpn11 inhibitor project, biochemical, fluorescence polarization, single concentration; shares compounds with Rpn11 block; bovine thrombin cleavage of Ub4-pepOG; inhibition, % at 20 µM; 1,900 tested, 13% active; AID 602333, 2012;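 active = mean inhibition at least 40% at 20 µM, or signal 3 deviations below plate average, so some actives read negative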
A number is an active result; - = inactive; . = no result given. Cut-off read from the data, not from the text of the source, unless noted: active = inhibition above about 40%; inactive = the rest.

SMILES	CSN deneddyl inh	Rpn11 block	TPT1 inhibitor	Neddyl block	Rin1 Abl inh	HNF4A DNA FP	Rpn11 confirm	MMP-2 inh	Thrombin inh
Cn1c(CO)cnc1SCc1ccc(Cl)cc1	-	106.9	-	-	-	-	-	-	-
CC1CCCN(c2ccc([N+](=O)[O-])s2)C1 (configuration not stated)	-	53	.	-	-	-	-	-	-
CC(=O)NCCc1ccc(C(=O)COC(=O)c2cc(C)oc2C)cc1	-	-	.	-	-	-	.	.	.
C=CCn1c(SCC(=O)Nc2ccc(-c3nc4ccc(C)cc4s3)cc2)nnc1-c1ccncc1	-	60	-	-	-	-	-	-	-
COc1ccc(-n2c(=O)/c(=C\c3cccs3)s/c2=C(/C#N)C(=O)NCCN2CCOCC2)cc1	-	105	-	-	-	-	-	-	44
COc1ccc(CNc2nc(NCc3ccc(OC)c(OC)c3)n(C(=O)c3cccs3)n2)cc1OC	-	-	-	-	-	-	.	.	.
COc1ccc(N(C)C(=O)CC2(CC(=O)O)CCCCC2)cc1	-	57	-	-	-	-	-	-	-
COc1ccc(-c2[nH]c(-c3ccc(SC)cc3)nc2SCC(=O)Nc2nccs2)cc1	-	70.8	-	-	-	-	86.8	-	62.7
CCS(=O)(=O)N1N=C(c2ccc(NS(C)(=O)=O)cc2)CC1c1ccccc1 (configuration not stated)	35	82	-	.	-	86	153	-	139
Cc1[nH]c2ccccc2c1/C=N/NC(=O)c1cccc([N+](=O)[O-])c1	-	-	-	-	-	-	.	.	.
Cc1nnc(C)c2c(C)n(C(c3ccccc3)c3ccccc3)c(C)c12	-	43	-	-	-	-	-	-	-
Cc1ccc(S(=O)(=O)NNC(=O)Nc2ccc([N+](=O)[O-])cc2)c(C)c1	-	-	-	-	-	-	.	.	.
CCOc1ccc2nc(SCC(=O)c3ccc(Cl)s3)sc2c1	-	56	-	-	-	-	-	-	-
CN1CCc2c(sc3nc(SCC(=O)N4CCOCC4)n(-c4ccc(Cl)cc4)c(=O)c23)C1	-	-	-	-	-	-	.	.	.
Cc1occc1-c1nnc(SCC(N)=O)n1Cc1ccccc1	-	-	-	-	-	-	.	.	.
COc1c(Cl)cc(C(=O)NN)cc1Cl	-	-	-	-	-	-	.	.	.
CCOc1ccc2nc(SCC(=O)NCc3ccco3)sc2c1	-	44	-	-	-	-	-	-	-
Cc1ccc(-c2nc3ccc(Cl)cc3n2OC(C)C(=O)O)cc1 (configuration not stated)	-	-	-	-	-	-	.	.	.
Cc1ccc(-c2c(C(=O)N/N=C/c3cccc(Cl)c3)nnn2-c2nonc2N)cc1	-	-	-	-	-	-	.	.	.
CCOC(=O)C1=C(O)/C(=C/c2ccc(-c3ccccc3C(=O)O)o2)SC1=Nc1ccc(OC)cc1	-	51.7	.	-	-	-	59.8	-	40.9
Cc1onc(-c2ccccc2)c1C(=O)N/N=C/c1cc(Br)c(O)c(Br)c1	-	41.8	.	-	-	-	-	-	-
